19 compounds from ChEMBL document CHEMBL1667807, “Discovery of imidazo[1,2-b]pyridazines as IKKβ inhibitors. Part 2: improvement of potency in vitro and in vivo” (Bioorg Med Chem Lett, 2011) can be followed below.

Activity calls are given as the source filed them. The rule behind the calls is not given here.

Series [1] deals with T1, Serine/threonine-protein kinase D2 (Homo sapiens) (UniProt Q9BZL6).
T1 sequence (whole entry): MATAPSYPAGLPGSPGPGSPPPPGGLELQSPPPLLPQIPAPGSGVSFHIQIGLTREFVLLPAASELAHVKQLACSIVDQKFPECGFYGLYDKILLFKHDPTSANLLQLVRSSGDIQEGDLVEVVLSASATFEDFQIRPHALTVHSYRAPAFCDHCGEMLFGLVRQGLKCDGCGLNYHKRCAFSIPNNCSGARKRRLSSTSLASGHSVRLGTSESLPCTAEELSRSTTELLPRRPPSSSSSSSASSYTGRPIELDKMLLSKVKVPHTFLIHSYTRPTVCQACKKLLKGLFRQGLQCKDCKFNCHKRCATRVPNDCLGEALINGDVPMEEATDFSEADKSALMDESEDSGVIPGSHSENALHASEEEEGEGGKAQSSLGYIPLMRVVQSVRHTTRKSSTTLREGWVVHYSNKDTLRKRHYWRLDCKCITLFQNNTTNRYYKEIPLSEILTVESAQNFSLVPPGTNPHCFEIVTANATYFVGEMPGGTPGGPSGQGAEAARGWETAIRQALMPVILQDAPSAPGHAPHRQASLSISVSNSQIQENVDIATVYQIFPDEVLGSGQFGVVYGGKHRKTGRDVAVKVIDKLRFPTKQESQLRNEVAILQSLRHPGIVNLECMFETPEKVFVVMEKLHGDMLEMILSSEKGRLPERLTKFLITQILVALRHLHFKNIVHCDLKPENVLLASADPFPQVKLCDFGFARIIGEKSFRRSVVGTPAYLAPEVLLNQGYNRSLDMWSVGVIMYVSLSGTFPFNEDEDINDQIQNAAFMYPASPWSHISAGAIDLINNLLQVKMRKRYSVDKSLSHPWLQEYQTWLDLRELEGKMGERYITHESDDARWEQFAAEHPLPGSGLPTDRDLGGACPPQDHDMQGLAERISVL
As to the kind of experiment: Inhibition of PKD2 at 10 uM.

Series [2] can be described thus: Membrane permeability at pH 7.4 by PAMPA assay. Format: ADME. Particulars: read-out: permeability. The method, boiled down: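 Parallel artificial membrane permeability assay run at pH 7.4. Effective permeability Pe reported in 10^-6 cm/s as the median of three tests.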
In series [3] the target is ALK tyrosine kinase receptor (Homo sapiens) (UniProt Q9UM73). In words: Inhibition of ALK at 10 uM.
A further series concerns Mus musculus. In words: Antiinflammatory activity in BALB/c mouse assessed as inhibition of LPS-induced TNFalpha production at 30 mg/kg, po after 1 hr by ELISA. The series is classed as functional. The method, boiled down: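 Male BALB/c mice (7–12 weeks old) dosed orally, vehicle 0.5% methyl cellulose. LPS 0.02 mg/kg in saline given i.v. 30 min after dosing. Plasma separated at 4 °C, stored at −20 °C, and TNFα quantified by ELISA. Percent inhibition recorded.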
In general terms: In an ELISA, binding on a coated surface is turned into a signal by an enzyme label.

A further series deals with Plasma. In words: Plasma concentration in BALB/c mouse at 30 mg/kg, po after 90 mins. Format: ADME, organism-based. On the set-up: dose 30 mg/kg. The method in brief:
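Plasma concentration of compound in mice measured 90 min after a 30 mg/kg oral dose.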

Series [4] can be described thus: Metabolic stability of the compound in mouse liver microsomes assessed as compound remaining at 1 uM after 30 mins. The series is classed as ADME, Microsome. Particulars: read-out: Stability. The method, boiled down:
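Compound at 1 μM incubated 30 min with mouse liver microsomes at 0.1 mg/ml protein. Percent of parent compound remaining reported.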

The target in series [5] is Tyrosine-protein kinase JAK2 (Homo sapiens) (UniProt O60674). As to the kind of experiment: Inhibition of JAK2 at 10 uM.
In another series the test system is Blood. In words: Antiinflammatory activity in BALB/c mouse whole blood assessed as inhibition of LPS-induced TNFalpha production by ELISA. Format: functional, tissue-based. The method in brief:
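Mouse whole blood cell suspension stimulated with LPS (medium-only control), incubated 4 h at 37 °C in 5% CO2. Plasma then separated by centrifugation at 4 °C and TNFα measured by ELISA. IC50 derived.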

Series [6] deals with T2, Inhibitor of nuclear factor kappa-B kinase subunit beta (Homo sapiens, UniProt O14920).
T2 sequence (O14920 whole entry): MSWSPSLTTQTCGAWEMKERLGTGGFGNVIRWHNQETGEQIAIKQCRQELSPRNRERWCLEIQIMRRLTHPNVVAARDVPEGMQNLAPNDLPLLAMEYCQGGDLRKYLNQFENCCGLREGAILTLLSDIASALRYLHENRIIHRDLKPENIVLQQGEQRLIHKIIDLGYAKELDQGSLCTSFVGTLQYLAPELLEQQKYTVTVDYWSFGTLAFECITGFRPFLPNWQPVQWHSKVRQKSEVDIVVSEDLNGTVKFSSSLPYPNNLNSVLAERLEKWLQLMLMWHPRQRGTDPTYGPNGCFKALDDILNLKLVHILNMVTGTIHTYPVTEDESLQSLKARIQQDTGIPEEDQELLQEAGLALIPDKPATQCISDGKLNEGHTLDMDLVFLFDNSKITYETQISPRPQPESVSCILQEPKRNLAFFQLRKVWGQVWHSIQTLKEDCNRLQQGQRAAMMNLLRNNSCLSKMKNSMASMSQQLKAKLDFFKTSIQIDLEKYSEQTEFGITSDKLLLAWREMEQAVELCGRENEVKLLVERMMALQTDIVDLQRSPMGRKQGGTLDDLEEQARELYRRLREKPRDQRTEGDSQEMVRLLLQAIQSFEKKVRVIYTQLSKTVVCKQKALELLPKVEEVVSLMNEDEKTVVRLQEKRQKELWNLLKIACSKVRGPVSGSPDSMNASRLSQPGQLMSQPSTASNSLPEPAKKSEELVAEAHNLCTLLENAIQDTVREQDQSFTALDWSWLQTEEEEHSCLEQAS
In words: Inhibition of purified His-tagged IKK-beta after 15 mins.

For series [7], the target named is Serine/threonine-protein kinase D3 (Homo sapiens) (UniProt O94806). As to the kind of experiment: Inhibition of PKD3 at 0.2 uM.
Chain of Serine/threonine-protein kinase D3 (Homo sapiens) (O94806 whole entry, looked up): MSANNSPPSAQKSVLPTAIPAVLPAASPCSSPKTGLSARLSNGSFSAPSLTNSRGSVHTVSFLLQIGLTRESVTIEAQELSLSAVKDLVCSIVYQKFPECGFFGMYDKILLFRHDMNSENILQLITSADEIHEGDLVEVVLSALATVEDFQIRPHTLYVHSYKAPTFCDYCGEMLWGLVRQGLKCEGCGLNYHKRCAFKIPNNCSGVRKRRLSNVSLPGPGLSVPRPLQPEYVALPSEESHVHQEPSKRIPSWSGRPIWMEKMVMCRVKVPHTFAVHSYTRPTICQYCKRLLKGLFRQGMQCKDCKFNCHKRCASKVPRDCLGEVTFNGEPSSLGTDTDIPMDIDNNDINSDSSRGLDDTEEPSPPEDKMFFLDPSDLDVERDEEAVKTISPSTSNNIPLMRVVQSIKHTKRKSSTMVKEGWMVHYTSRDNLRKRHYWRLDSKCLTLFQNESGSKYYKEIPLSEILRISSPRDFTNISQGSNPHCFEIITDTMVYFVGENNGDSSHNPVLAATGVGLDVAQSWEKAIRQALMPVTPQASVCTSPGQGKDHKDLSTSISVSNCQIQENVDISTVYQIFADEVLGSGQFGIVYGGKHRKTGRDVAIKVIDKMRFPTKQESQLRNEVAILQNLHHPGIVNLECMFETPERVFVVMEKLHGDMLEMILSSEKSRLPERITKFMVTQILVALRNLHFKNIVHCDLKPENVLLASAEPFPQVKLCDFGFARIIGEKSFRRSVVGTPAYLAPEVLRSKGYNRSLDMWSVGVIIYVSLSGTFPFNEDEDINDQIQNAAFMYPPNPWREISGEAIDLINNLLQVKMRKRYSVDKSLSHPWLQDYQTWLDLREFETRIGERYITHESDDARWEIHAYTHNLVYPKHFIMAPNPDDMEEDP

Chain of ALK tyrosine kinase receptor (Homo sapiens) (Q9UM73 19-1620 limits assumed): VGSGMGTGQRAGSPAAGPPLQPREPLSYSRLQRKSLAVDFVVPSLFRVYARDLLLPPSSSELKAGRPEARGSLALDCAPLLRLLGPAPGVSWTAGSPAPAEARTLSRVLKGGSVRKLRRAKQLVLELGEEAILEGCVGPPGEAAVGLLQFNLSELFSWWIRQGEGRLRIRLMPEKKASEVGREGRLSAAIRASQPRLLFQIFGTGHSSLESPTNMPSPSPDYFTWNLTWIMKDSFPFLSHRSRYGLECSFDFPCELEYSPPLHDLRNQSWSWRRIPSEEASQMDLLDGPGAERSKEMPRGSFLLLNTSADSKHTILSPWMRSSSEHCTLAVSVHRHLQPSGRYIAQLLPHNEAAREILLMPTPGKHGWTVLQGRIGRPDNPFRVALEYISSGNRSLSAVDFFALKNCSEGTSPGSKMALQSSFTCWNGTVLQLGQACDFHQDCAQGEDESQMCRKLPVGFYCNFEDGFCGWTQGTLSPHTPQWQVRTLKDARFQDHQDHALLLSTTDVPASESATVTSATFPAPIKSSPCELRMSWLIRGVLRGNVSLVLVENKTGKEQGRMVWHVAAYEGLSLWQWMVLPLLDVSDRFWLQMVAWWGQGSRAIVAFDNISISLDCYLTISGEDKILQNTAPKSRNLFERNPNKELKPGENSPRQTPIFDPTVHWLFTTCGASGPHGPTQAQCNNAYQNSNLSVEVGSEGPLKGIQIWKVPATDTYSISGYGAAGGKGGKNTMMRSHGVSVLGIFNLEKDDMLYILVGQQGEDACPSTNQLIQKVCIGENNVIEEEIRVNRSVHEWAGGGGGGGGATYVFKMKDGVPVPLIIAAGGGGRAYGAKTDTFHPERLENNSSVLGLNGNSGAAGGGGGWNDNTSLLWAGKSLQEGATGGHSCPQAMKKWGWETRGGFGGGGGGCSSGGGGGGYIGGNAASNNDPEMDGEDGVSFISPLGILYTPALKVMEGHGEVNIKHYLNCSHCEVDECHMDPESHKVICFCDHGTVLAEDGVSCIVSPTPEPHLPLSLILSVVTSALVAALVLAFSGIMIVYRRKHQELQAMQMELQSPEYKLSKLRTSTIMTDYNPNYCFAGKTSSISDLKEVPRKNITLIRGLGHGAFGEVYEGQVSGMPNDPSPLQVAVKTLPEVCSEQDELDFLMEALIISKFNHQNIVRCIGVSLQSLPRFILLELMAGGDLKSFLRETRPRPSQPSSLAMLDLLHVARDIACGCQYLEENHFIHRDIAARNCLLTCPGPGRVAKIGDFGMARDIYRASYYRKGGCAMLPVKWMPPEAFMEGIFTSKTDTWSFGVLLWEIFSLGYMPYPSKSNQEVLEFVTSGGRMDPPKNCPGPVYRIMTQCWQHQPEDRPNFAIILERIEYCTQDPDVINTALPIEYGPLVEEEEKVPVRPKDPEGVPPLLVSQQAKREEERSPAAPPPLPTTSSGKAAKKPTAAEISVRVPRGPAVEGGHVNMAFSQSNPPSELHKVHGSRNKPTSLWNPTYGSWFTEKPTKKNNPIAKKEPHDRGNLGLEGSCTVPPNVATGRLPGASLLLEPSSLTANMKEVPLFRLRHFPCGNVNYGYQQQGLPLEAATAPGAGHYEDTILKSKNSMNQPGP
Chain of Tyrosine-protein kinase JAK2 (Homo sapiens) (O60674 whole entry): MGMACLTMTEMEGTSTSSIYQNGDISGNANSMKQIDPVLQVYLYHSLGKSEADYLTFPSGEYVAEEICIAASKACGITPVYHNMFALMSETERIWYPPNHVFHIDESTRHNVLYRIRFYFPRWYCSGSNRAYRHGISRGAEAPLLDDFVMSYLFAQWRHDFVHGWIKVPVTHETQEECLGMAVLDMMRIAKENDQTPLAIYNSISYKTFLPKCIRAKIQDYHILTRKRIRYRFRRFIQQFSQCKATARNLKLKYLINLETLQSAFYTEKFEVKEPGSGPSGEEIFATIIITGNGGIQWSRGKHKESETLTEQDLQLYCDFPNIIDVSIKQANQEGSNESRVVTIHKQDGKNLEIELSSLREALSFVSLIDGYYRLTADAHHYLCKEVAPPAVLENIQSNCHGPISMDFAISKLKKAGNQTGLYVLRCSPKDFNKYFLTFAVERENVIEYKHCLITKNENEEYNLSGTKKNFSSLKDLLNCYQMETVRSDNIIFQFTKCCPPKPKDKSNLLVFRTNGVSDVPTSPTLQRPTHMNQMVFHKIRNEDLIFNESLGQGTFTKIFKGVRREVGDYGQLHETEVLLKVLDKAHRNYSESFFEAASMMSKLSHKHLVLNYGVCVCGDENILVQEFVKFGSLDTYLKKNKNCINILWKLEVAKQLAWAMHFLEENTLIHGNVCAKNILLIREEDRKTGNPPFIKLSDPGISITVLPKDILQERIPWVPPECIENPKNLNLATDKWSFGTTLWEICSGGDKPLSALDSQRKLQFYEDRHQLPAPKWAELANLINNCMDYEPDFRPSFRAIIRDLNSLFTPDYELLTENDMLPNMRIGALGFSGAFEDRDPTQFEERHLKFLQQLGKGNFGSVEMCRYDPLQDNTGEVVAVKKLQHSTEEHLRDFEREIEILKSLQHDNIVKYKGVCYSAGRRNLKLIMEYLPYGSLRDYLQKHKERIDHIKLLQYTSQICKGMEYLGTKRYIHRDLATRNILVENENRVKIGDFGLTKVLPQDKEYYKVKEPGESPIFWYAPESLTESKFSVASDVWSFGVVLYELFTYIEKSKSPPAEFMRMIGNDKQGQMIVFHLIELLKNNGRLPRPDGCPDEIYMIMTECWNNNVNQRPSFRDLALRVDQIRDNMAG

Turning to `O=C(NC[C@@H]1CCCN1)c1ccc(-c2cnc3ccc(NCC4CC4)nn23)cc1`, the inhibition in series [1], in [3] and in series [5] was above 90% throughout. In addition, the Papp in series [2] is below 2 ×10⁻⁶ cm/s. The inhibition result in the series on Mus musculus was “inactive”. Moreover, the Cp in the series with Plasma turned out to be 0.0075 µg/mL. Further, the remaining at 0.5 h, 1 µM in series [4] is 77%. The IC50 with Blood turned out to be 6.8 µM.
Turning to `CO[C@H]1CCN[C@@H]1CNC(=O)c1ccc(-c2cnc3ccc(NCC4CC4)nn23)cc1`, in series [2], the Papp worked out at 6.5 ×10⁻⁶ cm/s. For the same compound, the IC50 amounted to 2.1 µM in the series with Blood and 0.023 µM in [6].
For `O=C(c1ccc(-c2cnc3ccc(NCC4CC4)nn23)cc1)N(Cc1ccccc1)C[C@@H]1C[C@@H](F)CN1`, in that order: above 50 ×10⁻⁶ cm/s, 0.4 µM and 0.012 µM.
For `O=C(O)c1ccc(CN(C[C@@H]2C[C@@H](F)CN2)C(=O)c2ccc(-c3cnc4ccc(NCC5CC5)nn34)cc2)cc1`, in that order: below 2 ×10⁻⁶ cm/s, above 10 µM and 0.017 µM.
`CC(=O)Nc1ccc(CN(C[C@@H]2C[C@@H](F)CN2)C(=O)c2ccc(-c3cnc4ccc(NCC5CC5)nn34)cc2)cc1`: the Papp in series [2] was below 2 ×10⁻⁶ cm/s. For the same compound, the IC50 with Blood came out at 2.7 µM; in [6], 0.015 µM.
Take `CN(C[C@@H]1C[C@@H](F)CN1)C(=O)c1ccc(-c2cnc3ccc(NCC4CC4)nn23)cc1`: the Papp in series [2] is above 50 ×10⁻⁶ cm/s. In the series on Mus musculus, the inhibition in vivo at 30 mg/kg was 26%. The compound also had a Cp with Plasma of 0.34 µg/mL. In addition, the remaining at 0.5 h, 1 µM in series [4] turned out to be 50%. Also, the IC50 came out at 0.48 µM in the series with Blood and 0.042 µM in [6].
As for `O=C(NC[C@H]1NCC[C@@H]1F)c1ccc(-c2cnc3ccc(NCC4CC4)nn23)cc1`, the IC50 with Blood was 1.2 µM; in [6], 0.021 µM.
Consider `O=C(NC[C@@H]1C[C@@H](F)CN1)c1ccc(-c2cnc3ccc(NCC4CC4)nn23)cc1`, for which the Papp in series [2] came to 36 ×10⁻⁶ cm/s. The same compound returned an inhibition in [7] of 80%. The IC50 with Blood is 0.57 µM; in [6], 0.022 µM.
As to `O=C(c1ccc(-c2cnc3ccc(NCC4CC4)nn23)cc1)N(Cc1cccc(Cl)c1)C[C@@H]1C[C@@H](F)CN1`, the Papp in series [2] is above 50 ×10⁻⁶ cm/s. Besides, the inhibition in vivo at 30 mg/kg in the series on Mus musculus is 40%. For the same compound, the Cp with Plasma came out at 0.12 µg/mL. For the same compound, the remaining at 0.5 h, 1 µM in series [4] amounted to 7%. Besides, the IC50 in the series on Blood is 0.59 µM; in series [6], 0.017 µM.
On to `CN(C[C@@H]1CCCN1)C(=O)c1ccc(-c2cnc3ccc(NCC4CC4)nn23)cc1`, for which, in [2], the Papp came out at 6.1 ×10⁻⁶ cm/s. The IC50 was determined as 1.9 µM in the series with Blood and 0.097 µM in series [6].
The matching figures for `O=C(O)CN(C[C@@H]1C[C@@H](F)CN1)C(=O)c1ccc(-c2cnc3ccc(NCC4CC4)nn23)cc1`: 14 ×10⁻⁶ cm/s, 3.9 µM and 0.11 µM.
`CCN(C[C@@H]1C[C@@H](F)CN1)C(=O)c1ccc(-c2cnc3ccc(NCC4CC4)nn23)cc1`: in [2], the Papp amounted to 42 ×10⁻⁶ cm/s. For the same compound, the inhibition in vivo at 30 mg/kg with Mus musculus was 32%. This compound came in with a Cp in the series on Plasma of 0.15 µg/mL. In [4], the remaining at 0.5 h, 1 µM was found to be 33%. Besides, the IC50 is 0.23 µM in the series with Blood and 0.018 µM in series [6].
In the case of `O=C(c1ccc(-c2cnc3ccc(NCC4CC4)nn23)cc1)N(CCO)C[C@@H]1C[C@@H](F)CN1`, the Papp in series [2] came out at 15 ×10⁻⁶ cm/s. For the same compound, the IC50 with Blood stood at 0.68 µM; in series [6], 0.015 µM.
Turning to `O=C(c1ccc(-c2cnc3ccc(NCC4CC4)nn23)cc1)N(Cc1ccc(Cl)cc1)C[C@@H]1C[C@@H](F)CN1`, in series [2], the Papp came out at 39 ×10⁻⁶ cm/s. Also, in the series with Mus musculus, the inhibition in vivo at 30 mg/kg stood at 61%. The compound further registered a Cp in the series on Plasma of 0.45 µg/mL. In addition, the remaining at 0.5 h, 1 µM in series [4] stood at 28%. Moreover, the figures for the IC50 (with Blood; in series [6]) were 1.2 µM and 0.017 µM, respectively.
On to `CCCN(C[C@@H]1C[C@@H](F)CN1)C(=O)c1ccc(-c2cnc3ccc(NCC4CC4)nn23)cc1`, for which the Papp in [2] is above 50 ×10⁻⁶ cm/s. Further, in the series with Mus musculus, the inhibition in vivo at 30 mg/kg was 52%. The compound also gave a Cp with Plasma of 0.16 µg/mL. Besides, the remaining at 0.5 h, 1 µM in series [4] came out at 33%. Further, the IC50 with Blood was 0.17 µM; in series [6] it was 0.016 µM.
Consider `CO[C@H]1CN[C@H](CNC(=O)c2ccc(-c3cnc4ccc(NCC5CC5)nn34)cc2)C1`, for which, in series [2], the Papp is below 2 ×10⁻⁶ cm/s. Moreover, the IC50 in the series with Blood is 2.7 µM; in series [6], 0.071 µM.
On to `O=C(c1ccc(-c2cnc3ccc(NCC4CC4)nn23)cc1)N(C/C=C/c1ccccc1)C[C@@H]1C[C@@H](F)CN1`, for which, in [2], the Papp was above 50 ×10⁻⁶ cm/s. For the same compound, the results for the IC50 (in the series on Blood; in [6]) were 0.95 µM and 0.013 µM, respectively.
As to `CN(C)CCNC(=O)c1ccc(-c2cnc3ccc(NCC4CC4)nn23)cc1`, the Papp in series [2] was above 50 ×10⁻⁶ cm/s. In the series with Mus musculus, the inhibition in vivo at 30 mg/kg is 10%. In the series on Plasma, this compound came in with a Cp of 0.39 µg/mL. Also, the remaining at 0.5 h, 1 µM in [4] came out at 71%. Further, in the series on Blood, the half-inhibitory concentration (IC50) is 0.8 µM.
In turn, `O=C(c1ccc(-c2cnc3ccc(NCC4CC4)nn23)cc1)N(C[C@@H]1C[C@@H](F)CN1)c1ccccc1` gave an IC50 in series [6] of 7.3 µM.

In general, inhibition refers to the percentage by which the read-out fell short of the control. The IC50 is the concentration that gives 50% inhibition. By inhibition in vivo is commonly meant the share of the control response that was lost under treatment.
